The source made the active and inactive calls. No cut-off for these calls is given here.

One data set has as its system Hepatitis B virus subtype adw2. Kind of data set: Antiviral activity against Hepatitis B virus subtype adw2 infected in human HepG2.2.15 cells assessed as inhibition of HBeAg secretion by EIA.
Settings: not given
Regarding `C=C1C[C@@]23CC[C@H]4[C@@](C)(CCC[C@@]4(C)NC(=O)CCC)[C@@H]2CC[C@]1(O)C3`, the inhibition result was “Active”.
For the molecule `C=C1C[C@@]23CC[C@H]4[C@@](C)(CCC[C@@]4(C)NC(=O)c4ccccc4)[C@@H]2CC[C@]1(O)C3`, the inhibition result is “Active”.
Still for that read-out and setting: under `C=C1C[C@@]23CC[C@H]4[C@@](C)(CCC[C@@]4(C)NC(=O)c4ccc(Cl)cc4)[C@@H]2CC[C@]1(O)C3` stands “Active”; under `C=C1C[C@@]23CC[C@H]4[C@@](C)(CCC[C@@]4(C)NC(C)=O)[C@@H]2CC[C@]1(O)C3`, “Active”.
Regarding `C=C1C[C@@]23CC[C@H]4[C@@](C)(CCC[C@@]4(C)NC(=O)c4ccc(C)cc4)[C@@H]2CC[C@]1(O)C3`, the inhibition entry is “Active”.
In the case of `C=C1C[C@@]23CC[C@H]4[C@@](C)(CCC[C@@]4(C)NC(=O)CCCC)[C@@H]2CC[C@]1(O)C3`, the inhibition result is “Active”.
On the same count and under the same terms, next, `C=C1C[C@@]23CC[C@H]4[C@@](C)(CCC[C@@]4(C)NC(=O)CCCCC)[C@@H]2CC[C@]1(O)C3`: “Active”.
Still for that read-out and setting: under `C=C1C[C@@]23CC[C@H]4[C@@](C)(CCC[C@@]4(C)NC(=O)c4ccc(OC)cc4)[C@@H]2CC[C@]1(O)C3` stands “Active”; under `C=C1C[C@@]23CC[C@H]4[C@@](C)(CCC[C@@]4(C)NC(=O)Nc4ccc(F)cc4)[C@@H]2CC[C@]1(O)C3`, “Active”.
As for `C=C1C[C@@]23CC[C@H]4[C@@](C)(CCC[C@@]4(C)NC(=O)Nc4ccc(Br)cc4)[C@@H]2CC[C@]1(O)C3`, the inhibition entry was “Active”.

A further data set deals with Hepatitis B virus subtype adw2. In words: Antiviral activity against Hepatitis B virus subtype adw2 infected in human HuH7 cells assessed as inhibition of viral DNA replication by RT-PCR method.
Settings: not given
The class given is functional, cell-based.
As for `C=C1C[C@@]23CC[C@H]4[C@@](C)(CCC[C@@]4(C)NC(=O)c4ccccc4)[C@@H]2CC[C@]1(O)C3`, the inhibition result was “Active”.
For `C=C1C[C@@]23CC[C@H]4[C@@](C)(CCC[C@@]4(C)NC(=O)c4ccc(Cl)cc4)[C@@H]2CC[C@]1(O)C3`, the inhibition entry was “Active”.
Consider `C=C1C[C@@]23CC[C@H]4[C@@](C)(CCC[C@@]4(C)NC(C)=O)[C@@H]2CC[C@]1(O)C3`, for which the inhibition result is “Active”.
Same read-out and setting: next, `C=C1C[C@@]23CC[C@H]4[C@@](C)(CCC[C@@]4(C)NC(=O)c4ccc(C)cc4)[C@@H]2CC[C@]1(O)C3`: “Active”.
`C=C1C[C@@]23CC[C@H]4[C@@](C)(CCC[C@@]4(C)NC(=O)CCCC)[C@@H]2CC[C@]1(O)C3`: the inhibition result is “Active”.
Still for that read-out and setting: under `C=C1C[C@@]23CC[C@H]4[C@@](C)(CCC[C@@]4(C)NC(=O)CCCCC)[C@@H]2CC[C@]1(O)C3` stands “Active”; under `C=C1C[C@@]23CC[C@H]4[C@@](C)(CCC[C@@]4(C)NC(=O)c4ccc(OC)cc4)[C@@H]2CC[C@]1(O)C3`, “Active”.

System in another data set: not listed separately
In words: Antiviral activity against Hepatitis B virus in human HepG2.2.15 cells assessed as inhibition of HBsAg secretion by EIA.
Settings: not given
On to `C=C1C[C@@]23CC[C@H]4[C@@](C)(CCC[C@@]4(C)NC(=O)Nc4ccc(C)cc4)[C@@H]2CC[C@]1(O)C3`, for which the IC50 came to 59.6 µM.

The subject of the next data set is Hepatitis B virus subtype adw2. Kind of data set: Antiviral activity against Hepatitis B virus subtype adw2 infected in human HepG2.2.15 cells assessed as inhibition of HBsAg secretion by EIA.
Settings: not given
As for `C=C1C[C@@]23CC[C@H]4[C@@](C)(CCC[C@@]4(C)NC(=O)CCC)[C@@H]2CC[C@]1(O)C3`, the inhibition result was “Active”.
On the same count and under the same terms, under `C=C1C[C@@]23CC[C@H]4[C@@](C)(CCC[C@@]4(C)NC(=O)c4ccccc4)[C@@H]2CC[C@]1(O)C3` stands “Active”; under `C=C1C[C@@]23CC[C@H]4[C@@](C)(CCC[C@@]4(C)NC(=O)c4ccc(Cl)cc4)[C@@H]2CC[C@]1(O)C3`, “Active”.
Still for that read-out and setting: under `C=C1C[C@@]23CC[C@H]4[C@@](C)(CCC[C@@]4(C)NC(C)=O)[C@@H]2CC[C@]1(O)C3` stands “Active”.
Same read-out and setting: next, `C=C1C[C@@]23CC[C@H]4[C@@](C)(CCC[C@@]4(C)NC(=O)c4ccc(C)cc4)[C@@H]2CC[C@]1(O)C3`: “Active”.
Turning to `C=C1C[C@@]23CC[C@H]4[C@@](C)(CCC[C@@]4(C)NC(=O)CCCC)[C@@H]2CC[C@]1(O)C3`, the inhibition entry is “Active”.
Consider `C=C1C[C@@]23CC[C@H]4[C@@](C)(CCC[C@@]4(C)NC(=O)CCCCC)[C@@H]2CC[C@]1(O)C3`, for which the inhibition entry was “Active”.
The same measure, in the same setting: next, `C=C1C[C@@]23CC[C@H]4[C@@](C)(CCC[C@@]4(C)NC(=O)c4ccc(OC)cc4)[C@@H]2CC[C@]1(O)C3`: “Active”; `C=C1C[C@@]23CC[C@H]4[C@@](C)(CCC[C@@]4(C)NC(=O)Nc4ccc(F)cc4)[C@@H]2CC[C@]1(O)C3`: “Active”; `C=C1C[C@@]23CC[C@H]4[C@@](C)(CCC[C@@]4(C)NC(=O)Nc4ccc(Br)cc4)[C@@H]2CC[C@]1(O)C3`: “Active”.

The test system of a further data set is Hepatitis B virus subtype adw2. In words: Antiviral activity against Hepatitis B virus subtype adw2 infected in human HuH7 cells assessed as inhibition of viral DNA replication at 10 uM after 2 days by RT-PCR method. The data set is classed as functional, cell-based.
Settings: not given
Put shortly:
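Huh7 cells transfected with pHBV1.2, a plasmid carrying 1.2-fold of the HBV adw2 genome, for 2 days, then treated for another 2 days. Secreted viral particles were isolated from the culture medium and extracellular HBV DNA quantified by real-time PCR against untreated or vehicle controls; n = 3.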
Consider `COc1ccc(C[C@H]2NC[C@H](O)[C@H]2OC(C)=O)cc1`, for which the inhibition result is “inactive”.

System in the next data set: not listed separately
Kind of data set: Antiviral activity against Hepatitis B virus subtype adw2 infected in human HuH7 cells assessed as reduction in HBx level at 5 ug/ml after 2 days by immunoblot method relative to control. The data set is classed as functional.
Settings: not given
Put shortly: (§1)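 Huh7 cells were transfected with pHBV1.2 (1.2-fold HBV adw2 genome) for 2 days, then exposed to 2.5, 5 or 10 μg/mL for another 2 days. Whole-cell protein was extracted with protease inhibitors. SHBs, HBcAg and HBx were detected by immunoblot, with α-tubulin for comparison.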
Regarding `Nc1ccn([C@@H]2CS[C@H](CO)O2)c(=O)n1` [LAMIVUDINE], the “fold change (FC)” value came out at 0.17.

System in the next data set: not listed separately
Kind of data set: Antiviral activity against Hepatitis B virus subtype adw2 infected in human HuH7 cells assessed as inhibition of HBsAg secretion by EIA. The class given is functional, cell-based. The conditions noted are these: Huh-7.
Consider `C=C1C[C@@]23CC[C@H]4[C@@](C)(CCC[C@@]4(C)NC(=O)Nc4ccccc4)[C@@H]2CC[C@]1(O)C3`, for which the IC50 worked out at 33.5 µM.

System in the next data set: not listed separately
In words: Antiviral activity against Hepatitis B virus in human HepG2.2.15 cells assessed as inhibition of viral DNA replication by RT-PCR method.
Settings: not given
On to `Nc1ccn([C@@H]2CS[C@H](CO)O2)c(=O)n1` [LAMIVUDINE], for which the IC50 is 108 µM.

System in the next data set: not listed separately
Kind of data set: Antiviral activity against Hepatitis B virus subtype adw2 infected in human HuH7 cells assessed as reduction in HBcAg level at 5 ug/ml after 2 days by immunoblot method relative to control. The class given is functional.
Settings: not given
Put shortly: as §1
As to `Nc1ccn([C@@H]2CS[C@H](CO)O2)c(=O)n1` [LAMIVUDINE], the “fold change (FC)” value was 0.21.

System in another data set: not listed separately
In words: Cytotoxicity against human HepG2.2.15 cells assessed as reduction in cell viability after 3 days by MTS assay. The conditions noted are these: read-out: TC50.
As for `Nc1ccn([C@@H]2CS[C@H](CO)O2)c(=O)n1` [LAMIVUDINE], the CC50 at 72 h stood at 2360 µM.
On the same count and under the same terms, next, `O=c1[nH]cc(F)c(=O)[nH]1` [FLUOROURACIL]: 228 µM.

System in the next data set: not listed separately
Kind of data set: Selectivity index, ratio of TC50 for human HepG2.2.15 cells to IC50 for Hepatitis B virus subtype adw2 infected in human HuH7 cells assessed as inhibition of viral DNA replication.
Settings: not given
As to `Nc1ccn([C@@H]2CS[C@H](CO)O2)c(=O)n1` [LAMIVUDINE], the selectivity ratio stood at 22.

The values are drawn from ChEMBL document CHEMBL3997773, “Synthesis of C-4-Substituted Steviol Derivatives and Their Inhibitory Effects against Hepatitis B Virus” (J Nat Prod, 2016).
